ChEMBL document CHEMBL2380272, “Biological evaluation of bisbenzaldehydes against four Mycobacterium species” (Eur J Med Chem, 2013)
≈ marks a conversion by molar mass, not a printed value.

Assays:
[1] = test system: Mycobacterium tuberculosis; assay: Antimycobacterial activity against Mycobacterium tuberculosis H37Rv ATCC 27294 assessed as growth inhibition at 0.1 uM after 6 days by luciferase reporter gene assay relative to control; assay type: functional; conditions: H37Rv ATCC 27294, 144 h, read-out: GI
Summary of the method: (§1)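 Luminescent M. tb H37Rv (hsp60-driven luciferase) in 7H9 + 10% FCS was seeded at 50 000 RLU/mL. Compounds were tested at 10, 1 and 0.1 µM from 10 mM DMSO stocks. After 6 days, luminescence was read with 1% n-decanal. Growth inhibition (%) was expressed against untreated culture, with triplicates.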

[2] = test system: Mycobacterium tuberculosis; assay: Antimycobacterial activity against Mycobacterium tuberculosis H37Rv ATCC 27294 assessed as growth inhibition at 10 uM after 6 days by luciferase reporter gene assay relative to control; assay type: functional; conditions: H37Rv ATCC 27294, 144 h, read-out: GI; summary of the method: as §1
[3] = test system: Mycobacterium tuberculosis; assay: Antimycobacterial activity against Mycobacterium tuberculosis H37Rv ATCC 27294 assessed as growth inhibition at 1 uM after 6 days by luciferase reporter gene assay relative to control; assay type: functional; conditions: H37Rv ATCC 27294, 144 h, read-out: GI; summary of the method: as §1
[4] = test system: Mycobacterium tuberculosis; assay: Antimycobacterial activity against Mycobacterium tuberculosis H37Rv infected in mouse J774.A1 cells at 1 MOI assessed as intracellular bacterial growth inhibition at 10 uM after 1 hr by luciferase reporter gene assay relative to control; assay type: functional; conditions: J774.A1, 1 h, read-out: GI
Salmonella typhimurium [5] = assay: Genotoxicity in recombinant Salmonella typhimurium TA104 expressing Vibrio fisheri luxabcd genes under transcriptional control of recN2-4 promoter assessed as concentration required to cause DNA damage measured every 5 mins for 4 hrs by vitotox assay in presence of S9 fraction; assay type: toxicity, organism-based; conditions: salmonella enterica subsp. enterica serovar typhimurium, s9, 4 h
Summary of the method: (§2)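 VITOTOX genox strain TA104 recN2-4 (recN promoter driving lux). Grown 16 h at 36 °C in poor LB, diluted 125-fold and shaken 1 h, then diluted 10-fold; rat aroclor S9 added for +S9 runs. Incubated at 30 °C with light read every 5 min for 4 h. Signal/noise = exposed over unexposed light. Highest concentration tested 10 µM.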

[6] = Cytotoxicity against human HepG2/C3A cells assessed as cell viability at 120 uM after 24 hrs by neutral red uptake assay relative to control; assay type: cell-based; conditions: read-out: Activity
Summary of the method: (§3)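 C3A cells grown in DMEM + 10% FCS, 40 000 cells/well, recovered overnight at 37 °C, 5% CO2. Exposed 24 h to serial dilutions in DMEM + 10% FCS from 18 mM DMSO stocks, DMSO limited to 1%. Neutral red added for 3 h, cells washed, dye extracted with ethanol/acetic acid (50%/1%), OD read at 540 nm with 620 nm reference. Viability expressed as % of untreated cells.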

[7] = Selectivity index, ratio of NI50 for human HepG2/C3A cells to MIC50 for Mycobacterium tuberculosis H37Rv ATCC 27294; assay type: functional
[8] = Cytotoxicity against human HepG2/C3A cells assessed as cell viability at 180 uM after 24 hrs by neutral red uptake assay relative to control; assay type: cell-based; conditions: read-out: Activity; summary of the method: as §3
Mycobacterium ulcerans = assay: Antimycobacterial activity against Mycobacterium ulcerans 1615 assessed as growth inhibition after 6 days by luciferase reporter gene assay; assay type: functional; conditions: Mycobacterium ulcerans, 1615, 144 h
Summary of the method: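 M. ulcerans 1615 carrying pSMT1 luciferase reporter plasmid, stock grown as surface pellicle on Sauton medium, cultured at 32 °C. Serial compound dilutions in 7H9 + 10% FCS from 10 mM DMSO stocks, tested in triplicate. Filtered bacteria added at 50 000 RLU/mL. After 6 days, wells collected and washed with PBS, 1% n-decanal in ethanol added, light read over 10 s. MIC50 = concentration giving 50% inhibition versus untreated.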

Salmonella typhimurium [9] = assay: Genotoxicity in recombinant Salmonella typhimurium TA104 expressing Vibrio fisheri luxabcd genes under transcriptional control of recN2-4 promoter assessed as concentration required to cause DNA damage measured every 5 mins for 4 hrs by vitotox assay in absence of S9 fraction; assay type: toxicity, organism-based; conditions: salmonella enterica subsp. enterica serovar typhimurium; summary of the method: as §2
[10] = Toxicity in recombinant Salmonella typhimurium TA104 expressing luxabcd genes under transcriptional control of constitutive pr1 promoter assessed as concentration required to reduce cell viability measured every 5 mins for 4 hrs by vitotox assay in presence of S9 fraction; assay type: organism-based; conditions: salmonella enterica subsp. enterica serovar typhimurium; read-out: Activity
Summary of the method: (§4)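 Cytox strain TA104 pr1 (constitutive promoter driving lux), run alongside the genox strain. Grown in poor LB at 36 °C for 16 h, diluted 125-fold and shaken 1 h, then diluted 10-fold, with or without aroclor-rat S9. Luminescence read at 30 °C every 5 min over 4 h; a drop in light signal indicates reduced viability. Top concentration 10 µM.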

[11] = Antimycobacterial activity against Mycobacterium avium subsp. avium ATCC 15769 assessed as growth inhibition after 6 days by luciferase reporter gene assay; assay type: functional; conditions: ATCC 15769, 144 h
Summary of the method: (§5)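 Mycobacteria carrying the pSMT1 luciferase reporter plasmid. Compounds came from 10 mM DMSO stocks and were serially diluted in 7H9 + 10% FCS. Thawed bacteria were filtered, recovered 1 h at 37 °C, then added at 50 000 RLU/mL. After 6 days of culture, light was read for 10 s after adding 1% n-decanal. Triplicates were run, and MIC50 was the concentration giving 50% growth inhibition.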

[12] = Cytotoxicity against human HepG2/C3A cells assessed as cell viability at 60 uM after 24 hrs by neutral red uptake assay relative to control; assay type: cell-based; conditions: read-out: Activity; summary of the method: as §3
[13] = test system: Mycobacterium tuberculosis; assay: Antimycobacterial activity against Mycobacterium tuberculosis H37Rv infected in mouse J774.A1 cells at 1 MOI assessed as intracellular bacterial growth inhibition at 1 uM after 1 hr by luciferase reporter gene assay relative to control; assay type: functional; conditions: J774.A1, 1 h, read-out: GI
[14] = test system: Mycobacterium tuberculosis; assay: Antimycobacterial activity against Mycobacterium tuberculosis H37Rv infected in mouse J774.A1 cells at 1 MOI assessed as intracellular bacterial growth inhibition at 0.1 uM after 1 hr by luciferase reporter gene assay relative to control; assay type: functional; conditions: J774.A1, 1 h, read-out: GI
[15] = test system: Mycobacterium avium subsp. paratuberculosis; assay: Antimycobacterial activity against Mycobacterium avium subsp. paratuberculosis ATCC 19698 assessed as growth inhibition after 6 days by luciferase reporter gene assay; assay type: functional; conditions: ATCC 19698, 144 h; summary of the method: as §5
Salmonella typhimurium [16] = assay: Toxicity in recombinant Salmonella typhimurium TA104 expressing luxabcd genes under transcriptional control of constitutive pr1 promoter assessed as concentration required to reduce cell viability measured every 5 mins for 4 hrs by vitotox assay in absence of S9 fraction; assay type: organism-based; conditions: salmonella enterica subsp. enterica serovar typhimurium; summary of the method: as §4
[17] = test system: Mycobacterium tuberculosis; assay: Antimycobacterial activity against Mycobacterium tuberculosis H37Rv ATCC 27294 assessed as growth inhibition after 6 days by luciferase reporter gene assay; assay type: functional; conditions: H37Rv ATCC 27294, 144 h; summary of the method: as §5

| SMILES | inhibition of growth at 0.1 µM [1] | inhibition of growth at 10 µM [2] | inhibition of growth at 1 µM [3] | also measured |
| --- | --- | --- | --- | --- |
| O=C(O)c1ccc(OCCCCCCCCCCCOc2ccc(C(=O)O)cc2)cc1 | < 10% | 15% | < 10% | – |
| c1ccc(OCCCCCCCCCCCCOc2ccccc2)cc1 | < 10% | < 10% | < 10% | – |
| O=Cc1ccc(OCCOc2ccc(C=O)cc2)cc1 | < 10% | 90% | 41% | intracellular bacterial growth inhibition at 10 µM [4]: 39.2%; Activity (Salmonella typhimurium [5]): > 10 µM; viability at 24 h, 120 µM [6]: 85%; Selectivity Index [7]: >80.7; viability at 24 h, 180 µM [8]: 70.5%; MIC50 (Mycobacterium ulcerans): > 10 µM; Activity (Salmonella typhimurium [9]): > 10 µM; MCC at 4 h [10]: > 10 µM; MIC50 [11]: > 10 µM; viability at 24 h, 60 µM [12]: 93.6%; percent inhibition of intracellular bacterial growth at 1 µM [13]: 32.6%; intracellular bacterial growth inhibition at 0.1 µM [14]: 0.3%; MIC50 [15]: > 10 µM; Activity (Salmonella typhimurium [16]): > 10 µM; MIC50 [17]: 2.23 µM (≈ 0.603 µg/mL) |
| O=Cc1ccc(OCCCOc2ccc(C=O)cc2)cc1 | < 10% | 84% | 35% | intracellular bacterial growth inhibition at 10 µM [4]: 42%; Activity (Salmonella typhimurium [5]): > 10 µM; viability at 24 h, 120 µM [6]: 94.8%; Selectivity Index [7]: >67.9; viability at 24 h, 180 µM [8]: 77.4%; MIC50 (Mycobacterium ulcerans): > 10 µM; Activity (Salmonella typhimurium [9]): > 10 µM; MCC at 4 h [10]: > 10 µM; MIC50 [11]: > 10 µM; viability at 24 h, 60 µM [12]: 94.9%; percent inhibition of intracellular bacterial growth at 1 µM [13]: 29.9%; intracellular bacterial growth inhibition at 0.1 µM [14]: -1.2%; MIC50 [15]: > 10 µM; Activity (Salmonella typhimurium [16]): > 10 µM; MIC50 [17]: 2.65 µM (≈ 0.753 µg/mL) |
| O=Cc1ccc(OCCCCOc2ccc(C=O)cc2)cc1 | < 10% | 87% | 25% | intracellular bacterial growth inhibition at 10 µM [4]: 41.3%; Activity (Salmonella typhimurium [5]): > 10 µM; viability at 24 h, 120 µM [6]: 73.2%; Selectivity Index [7]: >56.1; viability at 24 h, 180 µM [8]: 55.7%; MIC50 (Mycobacterium ulcerans): > 10 µM; Activity (Salmonella typhimurium [9]): > 10 µM; MCC at 4 h [10]: > 10 µM; MIC50 [11]: > 10 µM; viability at 24 h, 60 µM [12]: 86.1%; percent inhibition of intracellular bacterial growth at 1 µM [13]: 39%; intracellular bacterial growth inhibition at 0.1 µM [14]: -0.9%; MIC50 [15]: > 10 µM; Activity (Salmonella typhimurium [16]): > 10 µM; MIC50 [17]: 3.21 µM (≈ 0.958 µg/mL) |
| O=C(O)c1ccc(OCCCCCCCCCOc2ccc(C(=O)O)cc2)cc1 | < 10% | 17% | 17% | – |
| O=C(O)c1ccc(OCCCCCCCCOc2ccc(C(=O)O)cc2)cc1 | < 10% | 29% | 29% | – |
| O=Cc1ccc(OCOc2ccc(C=O)cc2)cc1 | < 10% | 85% | 30% | intracellular bacterial growth inhibition at 10 µM [4]: 41.3%; Activity (Salmonella typhimurium [5]): > 10 µM; viability at 24 h, 120 µM [6]: 91.6%; Selectivity Index [7]: >60; viability at 24 h, 180 µM [8]: 78.6%; MIC50 (Mycobacterium ulcerans): > 10 µM; Activity (Salmonella typhimurium [9]): > 10 µM; MCC at 4 h [10]: > 10 µM; MIC50 [11]: > 10 µM; viability at 24 h, 60 µM [12]: 96.8%; percent inhibition of intracellular bacterial growth at 1 µM [13]: 35.2%; intracellular bacterial growth inhibition at 0.1 µM [14]: 1.6%; MIC50 [15]: > 10 µM; Activity (Salmonella typhimurium [16]): > 10 µM; MIC50 [17]: 3 µM (≈ 0.769 µg/mL) |
| O=C(O)c1ccc(OCCCCCCOc2ccc(C(=O)O)cc2)cc1 | < 10% | 39% | 26% | – |
| O=Cc1cccc(OCCCCCCCCCCCCOc2cccc(C=O)c2)c1 | < 10% | < 10% | < 10% | – |
| O=Cc1ccc(OCCOCCOc2ccc(C=O)cc2)cc1 | < 10% | 70% | 12% | – |
| O=C(O)c1ccc(OCCCOc2ccc(C(=O)O)cc2)cc1 | < 10% | < 10% | < 10% | – |
| O=C(O)c1ccc(OCCOc2ccc(C(=O)O)cc2)cc1 | < 10% | 38% | < 10% | – |
| O=Cc1ccccc1OCCCCCOc1ccccc1C=O | < 10% | 39% | 15% | – |
| O=C(O)c1ccc(OCCCCCCCOc2ccc(C(=O)O)cc2)cc1 | < 10% | 38% | 14% | – |
| O=C(O)c1ccc(OCCCCCCCCCCCCOc2ccc(C(=O)O)cc2)cc1 | < 10% | < 10% | < 10% | – |
| NNC(=O)c1ccncc1 [ISONIAZID] | 98% | 100% | 100% | intracellular bacterial growth inhibition at 10 µM [4]: 97.7%; MIC50 (Mycobacterium ulcerans): 0.39 µM (≈ 0.0535 µg/mL); MIC50 [11]: < 0.1 µM; percent inhibition of intracellular bacterial growth at 1 µM [13]: 82.3%; intracellular bacterial growth inhibition at 0.1 µM [14]: 37%; MIC50 [15]: < 0.1 µM; MIC50 [17]: < 0.1 µM |
| O=Cc1ccc(OCCCCCCCCCCCCCCOc2ccc(C=O)cc2)cc1 | 30% | 98% | 57% | – |
| CCCCCCCCCCCCOc1ccc(C=O)cc1 | < 10% | < 10% | < 10% | – |
| O=C(O)c1ccc(OCCCCCOc2ccc(C(=O)O)cc2)cc1 | < 10% | 27% | 30% | – |
| O=Cc1cccc(OCCCCCOc2cccc(C=O)c2)c1 | < 10% | 97% | < 10% | – |
| O=C(O)c1ccc(OCOc2ccc(C(=O)O)cc2)cc1 | < 10% | 40% | < 10% | – |
| O=[N+]([O-])c1ccc(OCCCCCCCCCCCCOc2ccc([N+](=O)[O-])cc2)cc1 | < 10% | 91% | < 10% | – |
| O=Cc1ccc(OCC(O)COc2ccc(C=O)cc2)cc1 | < 10% | 60% | < 10% | – |
| O=C(O)c1ccc(OCCCCOc2ccc(C(=O)O)cc2)cc1 | < 10% | 27% | 26% | – |
| O=C(O)c1ccc(OCCCCCCCCCCOc2ccc(C(=O)O)cc2)cc1 | < 10% | 40% | < 10% | – |
